In ChEMBL document CHEMBL1125582, “4-hydroxythiazole inhibitors of 5-lipoxygenase” (J Med Chem, 1991):
Activity calls are given as the source filed them. The calls are words filed in the database; no cut-off is given here.

target: T1, Polyunsaturated fatty acid 5-lipoxygenase (Rattus norvegicus, UniProt P12527); assay: In vitro inhibition of 5-lipoxygenase (5-lo) from the 20000 g supernatant of RBI-1 cells; assay type: cell-based
T1 sequence (P12527 whole entry): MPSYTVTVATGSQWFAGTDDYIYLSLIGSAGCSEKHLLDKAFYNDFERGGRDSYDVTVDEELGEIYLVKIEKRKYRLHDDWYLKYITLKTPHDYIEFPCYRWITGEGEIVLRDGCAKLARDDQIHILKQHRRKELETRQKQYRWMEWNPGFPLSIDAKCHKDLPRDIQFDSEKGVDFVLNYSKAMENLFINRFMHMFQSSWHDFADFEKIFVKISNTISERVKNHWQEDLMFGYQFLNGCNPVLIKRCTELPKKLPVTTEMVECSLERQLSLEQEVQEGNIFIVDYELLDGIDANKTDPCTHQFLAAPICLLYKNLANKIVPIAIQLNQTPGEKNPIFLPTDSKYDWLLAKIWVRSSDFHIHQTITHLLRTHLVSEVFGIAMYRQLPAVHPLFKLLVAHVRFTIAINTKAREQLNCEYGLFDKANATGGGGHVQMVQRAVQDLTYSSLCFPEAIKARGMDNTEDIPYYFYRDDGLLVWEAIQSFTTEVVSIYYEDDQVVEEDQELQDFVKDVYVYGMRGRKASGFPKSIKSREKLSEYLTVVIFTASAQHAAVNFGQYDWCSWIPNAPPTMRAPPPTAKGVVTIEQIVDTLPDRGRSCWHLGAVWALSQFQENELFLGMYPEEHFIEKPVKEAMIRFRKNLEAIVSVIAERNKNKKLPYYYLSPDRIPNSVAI

SMILES | IC50 [nM]
Oc1nc(-c2ccncc2)sc1-c1ccccc1 | 540
Cc1sc(-c2ccco2)nc1O | 2400
Cc1sc(-c2ccc(C(F)(F)F)cc2)nc1O | 2500
CC(=O)c1ccc(-c2nc(O)c(C)s2)cc1 | 1400
Cc1sc(-c2ccc(S(N)(=O)=O)cc2)nc1O | 2200
Cc1sc(-c2cnc3ccccc3c2)nc1O | 16000
CCCCC/C=C/C/C=C/C/C=C/C/C=C/CCCC(=O)NO | 2200
Cc1sc(-c2ccncc2)nc1O | 14000
Cc1sc(-c2ccc(N)cc2)nc1O | 15000
Cc1sc(-c2ccc([N+](=O)[O-])cc2)nc1O | 1600
Oc1nc(-c2ccc(-c3ccccc3)cc2)sc1-c1ccccc1 | 2200
Cc1sc(-c2ccc(C(=O)O)cc2)nc1O | 30000
Cc1nc(O)c(-c2ccccc2)s1 | 700
CCCc1sc(-c2ccccc2)nc1OC(=O)NC | 8800
Oc1sc(-c2ccccc2)nc1-c1ccccc1 | 6900
Cc1sc(-c2ccc(SC(F)(F)F)cc2)nc1O | 2700
CC(=O)Oc1nc(-c2ccc(C(=O)O)cc2)sc1C | 14000
CCCCCC/C(O)=C\C/C=C\C/C=C\C=C\CCCCC(=O)O | 7300

SMILES | IC50 [nM]
CCCCNC(=O)Oc1nc(-c2ccccc2)sc1CCC | 24000
O=C(O)c1ccc(-c2nc(O)c(-c3ccccc3)s2)cc1 | 1200
CCCc1sc(-c2ccccc2)nc1OC(=O)Nc1ccccc1 | 460
COc1ccc(-c2nc(O)c(C)s2)cc1 | 1100
CCCCc1sc(-c2ccccc2)nc1O | 18000
CCCc1sc(-c2ccccc2)nc1OC(C)=O | 530
Cc1sc(-c2cccs2)nc1O | 1400
Cc1sc(-c2cc[nH]n2)nc1O | 31000
CCCCC(=O)Oc1nc(-c2ccccc2)sc1-c1ccccc1 | 9100
CC(=O)Oc1nc(-c2ccc(-c3ccccc3)cc2)sc1-c1ccccc1 | 1400
CCCc1sc(-c2ccccc2)nc1OC(=O)OCc1ccccc1 | 2800
CCCCCC(=O)Oc1nc(-c2ccccc2)sc1-c1ccccc1 | 1300
Cc1sc(-c2ccc(C(N)=O)cc2)nc1O | 4800
CC(=O)Oc1nc(-c2ccccc2)sc1-c1ccccc1 | 400
Cc1sc(-c2ccccn2)nc1O | 2100
Oc1nc(-c2cccnc2)sc1-c1ccccc1 | 1100
Cc1ccc(-c2nc(O)c(-c3ccccc3)s2)cc1 | 800

target: T1, Polyunsaturated fatty acid 5-lipoxygenase; assay: Inhibition of 5-lipoxygenase (5-lo) in intact rat polymorphonuclear leukocyte RPMNL
In short: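 Pleural PMNL from carrageenan-injected male Sprague-Dawley rats (200-250 g). Erythrocytes lysed with water, cells washed and held in HEPES/Earle's salts pH 7.0 with 1 mg/mL BSA. 5×10^6 cells preincubated 15 min at 37 °C with compound or DMSO (final 2%). Stimulated with A23187 (final 8.3 μM) for 10 min, stopped on ice. Methanol extracts assayed for LTB₄ by HPLC.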

SMILES | IC50 [nM]
CCCCc1sc(-c2ccccc2)nc1OC(C)=O | 500
CCCc1sc(-c2ccccc2)nc1OC(=O)NC | 400
CCCc1sc(-c2ccccc2)nc1OC(=O)OCC | 700
CCCCNC(=O)Oc1nc(-c2ccccc2)sc1CCC | 800
CCCc1sc(-c2ccccc2)nc1OC(=O)Nc1ccccc1 | 1000
CCCc1sc(-c2ccccc2)nc1OC(C)=O | 660
COC(=O)Cc1sc(-c2ccccc2)nc1O | 2100
CC(=O)Oc1nc(-c2ccc(-c3ccccc3)cc2)sc1-c1ccccc1 | 900
CCCc1sc(-c2ccccc2)nc1OC(=O)OCc1ccccc1 | 1200
CCCCCC(=O)Oc1nc(-c2ccccc2)sc1-c1ccccc1 | 500
Cc1ccc(-c2nc(O)c(C)s2)cc1 | 1200

target: T2, Polyunsaturated fatty acid 5-lipoxygenase (Rattus norvegicus) (UniProt P12527); assay: The compound was tested for the in vitro inhibition of 5-lipoxygenase (5-lo) from the 20000 g supernatant of RBI-1 cells; NS indicates nonsignificant inhibition at 32 uM concentration; assay type: cell-based
T2 sequence (whole entry): T1 sequence (P12527 whole entry)
In short: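 20000g supernatant of homogenized RBL-1 cells (7.5 × 10⁶ cell equiv/mL) preincubated 20 min at 37 °C with inhibitor or 2% Me₂SO vehicle in pH 6.8 BES/PIPES buffer with EDTA, NaCl, 0.7 mM CaCl₂. Reaction started with 66 μM [¹⁴C]arachidonic acid. [¹⁴C]-5-HETE counted by scintillation, corrected for [³H]-5-HETE recovery.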

SMILES | inhibition
Nc1nc(-c2ccccc2)sc1-c1ccccc1 | inactive
CCOC(=O)Cc1nc(O)c(C)s1 | inactive
CCOC(=O)c1nc(O)c(C)s1 | inactive
CCCc1sc(-c2ccccc2)nc1OS(C)(=O)=O | inactive
Cc1sc(C(=O)O)nc1O | inactive
COc1nc(-c2ccccc2)sc1-c1ccccc1 | inactive

target: T3, Polyunsaturated fatty acid 5-lipoxygenase (Homo sapiens, UniProt P09917); assay: The compound was tested for the inhibition of 5-lipoxygenase (5-lo) in human whole blood (HWBL); assay type: tissue-based
T3 sequence (P09917 whole entry): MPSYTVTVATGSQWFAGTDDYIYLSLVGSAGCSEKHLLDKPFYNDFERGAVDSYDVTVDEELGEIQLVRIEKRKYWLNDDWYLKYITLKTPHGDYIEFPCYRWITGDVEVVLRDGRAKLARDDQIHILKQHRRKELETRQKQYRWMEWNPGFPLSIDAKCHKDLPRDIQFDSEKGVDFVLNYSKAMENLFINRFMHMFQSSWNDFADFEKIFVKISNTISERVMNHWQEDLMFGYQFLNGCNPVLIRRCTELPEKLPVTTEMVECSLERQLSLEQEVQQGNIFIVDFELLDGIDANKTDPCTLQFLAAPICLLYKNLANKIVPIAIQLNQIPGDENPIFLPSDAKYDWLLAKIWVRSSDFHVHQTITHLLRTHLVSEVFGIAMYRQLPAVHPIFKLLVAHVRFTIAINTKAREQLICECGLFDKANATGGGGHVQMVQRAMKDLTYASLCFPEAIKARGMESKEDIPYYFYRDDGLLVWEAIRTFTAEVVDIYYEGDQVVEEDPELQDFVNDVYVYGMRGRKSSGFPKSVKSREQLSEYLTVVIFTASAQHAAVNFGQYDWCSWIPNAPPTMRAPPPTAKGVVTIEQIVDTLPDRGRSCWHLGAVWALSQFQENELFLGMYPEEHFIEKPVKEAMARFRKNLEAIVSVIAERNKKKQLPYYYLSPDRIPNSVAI
In short: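 Heparinized (20 units/mL) human blood preincubated 15 min at 37 °C with compound or vehicle. Challenged with A23187 in DMSO (final 50 μM) for 30 min, then chilled and centrifuged. Plasma extracted with 4 volumes methanol for at least 2 h at 3 °C. LTB₄ measured by RIA or EIA.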

SMILES | IC50 [nM]
Cc1nc(O)c(-c2ccccc2)s1 | 5100
CCCc1sc(-c2ccccc2)nc1OC(=O)NC | 5100
CCCc1sc(-c2ccccc2)nc1OC(=O)OCC | 4500
CCCCNC(=O)Oc1nc(-c2ccccc2)sc1CCC | 5500
CC(=O)Oc1nc(-c2ccccc2)sc1-c1ccccc1 | 450
Oc1nc(-c2cccnc2)sc1-c1ccccc1 | 2900
Cc1ccc(-c2nc(O)c(-c3ccccc3)s2)cc1 | 740
